Test [1] is described as follows: Preliminary phototoxicity screen with green light. In kind it is cell-based. The following applies: green light (520–525 nm); data not shown.
The next test relates to cysteine cathepsins. Kind of test: Cathepsin activity in lysates of treated 4T1 cells, substrate Z-Phe-Arg-AMC. Format: cell-based, murine. The conditions noted are these: 1 μM, 4 h, then 1 h, relative to vehicle control. In short, it runs like this:
(§1)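 4T1 cells were given vehicle, 1 μM test compound, or 1 μM E64d (permeable positive control) for 4 h. Medium was then replaced, and cells received green light (520–525 nm) for 10 min or were kept dark, then incubated 1 h. Substrate 100 μM final; AMC fluorescence (ex 360/em 430 nm) read every 30 s for 5 min at 37 °C; % activity vs vehicle.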

In another test the target is CTSB (Mus musculus, UniProt P10605). Kind of test: Cathepsin activity in lysates of treated 4T1 cells, substrate Z-Arg-Arg-AMC. Format: cell-based, murine. The conditions noted are these: 1 μM, 4 h, then 1 h, relative to vehicle control. In short, it runs like this:
as §1

CTSB, sequence (P10605 80-339): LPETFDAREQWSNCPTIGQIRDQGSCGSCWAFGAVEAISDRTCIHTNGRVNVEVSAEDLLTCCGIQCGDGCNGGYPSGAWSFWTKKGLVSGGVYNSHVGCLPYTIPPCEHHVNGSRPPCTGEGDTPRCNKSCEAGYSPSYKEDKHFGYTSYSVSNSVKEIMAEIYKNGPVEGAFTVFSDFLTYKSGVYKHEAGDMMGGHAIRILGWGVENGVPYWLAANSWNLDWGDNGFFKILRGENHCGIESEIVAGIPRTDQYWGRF

On to [Ru(dppn)(dqpy)-(py)](PF6)2, for which the “phototoxicity in preliminary screen” value in test [1] is reported as “showed phototoxicity”.

With `CCOC(=O)[C@H]1O[C@@H]1C(=O)N[C@@H](CC(C)C)C(=O)NCCC(C)C` [Compound E64d], the “Percent activity of cysteine cathepsins, substrate Z-Phe-Arg-AMC, Dark” value with cysteine cathepsins (dark) is on record as 18 ± 4%. Further, in the test with cysteine cathepsins (green light 10 min), the “Percent activity of cysteine cathepsins, substrate Z-Phe-Arg-AMC, Light” value is listed as 21 ± 4%. At CTSB (dark), the “Percent activity of cysteine cathepsins, substrate Z-Arg-Arg-AMC, Dark” value is given as less than 5%. The “Percent activity of cysteine cathepsins, substrate Z-Arg-Arg-AMC, Light” value on CTSB (green light 10 min) is recorded as less than 5%.
